# Experimental data: ChEMBL document CHEMBL1138064, “Discovery of N-[(3R)-1-azabicyclo[2.2.2]oct-3-yl]furo[2,3-c]pyridine-5-carboxamide, an agonist of the alpha7 nicotinic acetylcholine receptor, for the potential treatment of cognitive deficits in schizophrenia: synthesis and structure--activity relationship” (J Med Chem, 2006)
# Biological target: T1, hERG (Homo sapiens, UniProt Q12809)
# Assay: Inhibition of hERG expressed in HEK293 cells at 20 uM by patch clamp assay
# Type: toxicity, cell-based
# Details: HEK293 cells that express hERG
# Outline: (§1)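 hERG current (IKr) in HEK cells recorded by patch clamp; compound applied at 2 and 20 µM; % block of current reported at each concentration.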
# T1 sequence (Q12809 whole entry): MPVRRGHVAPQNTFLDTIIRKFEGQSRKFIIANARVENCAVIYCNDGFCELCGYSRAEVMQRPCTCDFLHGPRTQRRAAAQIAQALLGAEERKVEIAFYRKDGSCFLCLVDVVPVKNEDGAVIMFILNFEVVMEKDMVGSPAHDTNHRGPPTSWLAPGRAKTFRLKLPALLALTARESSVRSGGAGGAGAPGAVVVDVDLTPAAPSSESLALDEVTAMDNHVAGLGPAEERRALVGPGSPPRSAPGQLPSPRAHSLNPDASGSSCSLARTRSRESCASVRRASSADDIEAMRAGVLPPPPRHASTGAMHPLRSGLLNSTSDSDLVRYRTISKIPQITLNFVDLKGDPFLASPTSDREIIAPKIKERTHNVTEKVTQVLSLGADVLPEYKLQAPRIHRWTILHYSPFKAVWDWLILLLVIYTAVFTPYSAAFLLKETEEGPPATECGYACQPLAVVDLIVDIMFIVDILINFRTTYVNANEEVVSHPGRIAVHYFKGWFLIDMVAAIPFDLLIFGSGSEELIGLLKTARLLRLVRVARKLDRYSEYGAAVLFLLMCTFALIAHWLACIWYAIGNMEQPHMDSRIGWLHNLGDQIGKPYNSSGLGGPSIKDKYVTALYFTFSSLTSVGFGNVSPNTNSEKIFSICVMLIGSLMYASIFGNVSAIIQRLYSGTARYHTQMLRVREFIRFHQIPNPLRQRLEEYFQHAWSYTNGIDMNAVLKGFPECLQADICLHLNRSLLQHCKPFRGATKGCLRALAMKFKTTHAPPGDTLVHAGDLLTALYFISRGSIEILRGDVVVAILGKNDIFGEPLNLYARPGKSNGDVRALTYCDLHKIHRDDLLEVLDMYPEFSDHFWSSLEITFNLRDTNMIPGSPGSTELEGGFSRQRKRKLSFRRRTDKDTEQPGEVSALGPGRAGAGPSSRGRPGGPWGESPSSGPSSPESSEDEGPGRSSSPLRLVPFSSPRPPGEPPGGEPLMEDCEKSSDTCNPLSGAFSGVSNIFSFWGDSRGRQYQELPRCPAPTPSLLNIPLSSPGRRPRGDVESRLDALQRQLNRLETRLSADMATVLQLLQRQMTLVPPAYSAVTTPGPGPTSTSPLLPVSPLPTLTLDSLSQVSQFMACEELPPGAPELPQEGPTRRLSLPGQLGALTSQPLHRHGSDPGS
row,Compound,inhibition at 20 µM [%]
1,O=C(N[C@H]1CN2CCC1CC2)c1ccc2ccsc2c1,65
2,O=C(N[C@H]1CN2CCC1CC2)c1ccc2ccoc2c1,29
3,O=C(N[C@H]1CN2CCC1CC2)c1ccc2occc2c1,33
4,O=C(N[C@H]1CN2CCC1CC2)c1ccc(Cl)cc1 [PNU-282987],57

# System: not listed separately
# Assay: Clearance in rat constant infusion model
# Type: ADME, organism-based
# Details: in vivo, iv
# Outline: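 Clearance determined in a rat constant infusion model.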
row,Compound,clearance [mL/min/kg]
1,O=C(N[C@H]1CN2CCC1CC2)c1ccc2ccoc2c1,58
2,O=C(N[C@H]1CN2CCC1CC2)c1ccc2occc2c1,39
3,O=C(N[C@H]1CN2CCC1CC2)c1ccc(Cl)cc1 [PNU-282987],30

# System: not listed separately
# Assay: Oral bioavailability in rat constant infusion model
# Type: ADME, organism-based
# Details: in vivo
# Outline: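 Rat clearance and oral bioavailability derived from a constant infusion model.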
row,Compound,bioavailability [%]
1,O=C(N[C@H]1CN2CCC1CC2)c1ccc2ccoc2c1,76
2,O=C(N[C@H]1CN2CCC1CC2)c1ccc2occc2c1,88
3,O=C(N[C@H]1CN2CCC1CC2)c1ccc(Cl)cc1 [PNU-282987],74

# Biological target: Acetylcholine receptor; alpha1/beta1/delta/gamma (Homo sapiens, UniProt P02708+P07510+P11230+Q07001)
# Assay: Inhibition of alpha-1-beta-1-gamma-delta nAChR expressed in TE671cells by FLIPR assay
# Type: functional, cell-based, TE-671
# Details: not given
# Outline: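 Functional FLIPR read-out in TE671 cells expressing native muscle-type α1β1γδ nAChR, cell-based; tested for agonist and antagonist activity; IC50 in µM.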
# Sequence of Acetylcholine receptor; alpha1/beta1/delta/gamma (P02708 whole entry): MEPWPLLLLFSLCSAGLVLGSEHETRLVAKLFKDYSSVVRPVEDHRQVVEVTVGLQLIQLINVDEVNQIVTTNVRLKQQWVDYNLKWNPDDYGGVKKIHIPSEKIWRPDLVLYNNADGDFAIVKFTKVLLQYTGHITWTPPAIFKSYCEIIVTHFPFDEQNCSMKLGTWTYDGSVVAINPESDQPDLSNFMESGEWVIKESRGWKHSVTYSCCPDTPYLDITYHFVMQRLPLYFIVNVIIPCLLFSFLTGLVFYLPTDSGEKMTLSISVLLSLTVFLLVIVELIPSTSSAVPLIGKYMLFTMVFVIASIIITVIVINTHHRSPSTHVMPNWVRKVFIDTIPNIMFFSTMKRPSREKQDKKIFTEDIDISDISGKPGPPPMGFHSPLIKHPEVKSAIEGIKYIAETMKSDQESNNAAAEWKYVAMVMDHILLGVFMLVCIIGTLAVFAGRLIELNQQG
# Sequence of Acetylcholine receptor; alpha1/beta1/delta/gamma (P07510 whole entry): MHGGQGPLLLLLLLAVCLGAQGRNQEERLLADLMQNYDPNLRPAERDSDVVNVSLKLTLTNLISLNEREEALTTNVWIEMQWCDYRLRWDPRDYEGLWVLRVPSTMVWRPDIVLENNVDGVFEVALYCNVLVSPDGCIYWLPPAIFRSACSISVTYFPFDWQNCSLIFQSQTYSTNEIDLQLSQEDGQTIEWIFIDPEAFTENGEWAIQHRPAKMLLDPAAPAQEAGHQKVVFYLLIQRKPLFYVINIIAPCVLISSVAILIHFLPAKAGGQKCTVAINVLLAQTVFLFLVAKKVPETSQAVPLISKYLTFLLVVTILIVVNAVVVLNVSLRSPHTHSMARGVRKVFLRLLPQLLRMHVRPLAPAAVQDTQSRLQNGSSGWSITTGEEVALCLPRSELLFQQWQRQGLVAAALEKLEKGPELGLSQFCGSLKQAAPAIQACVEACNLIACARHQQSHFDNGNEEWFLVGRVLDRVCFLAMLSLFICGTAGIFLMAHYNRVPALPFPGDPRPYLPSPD
# Sequence of Acetylcholine receptor; alpha1/beta1/delta/gamma (P11230 whole entry): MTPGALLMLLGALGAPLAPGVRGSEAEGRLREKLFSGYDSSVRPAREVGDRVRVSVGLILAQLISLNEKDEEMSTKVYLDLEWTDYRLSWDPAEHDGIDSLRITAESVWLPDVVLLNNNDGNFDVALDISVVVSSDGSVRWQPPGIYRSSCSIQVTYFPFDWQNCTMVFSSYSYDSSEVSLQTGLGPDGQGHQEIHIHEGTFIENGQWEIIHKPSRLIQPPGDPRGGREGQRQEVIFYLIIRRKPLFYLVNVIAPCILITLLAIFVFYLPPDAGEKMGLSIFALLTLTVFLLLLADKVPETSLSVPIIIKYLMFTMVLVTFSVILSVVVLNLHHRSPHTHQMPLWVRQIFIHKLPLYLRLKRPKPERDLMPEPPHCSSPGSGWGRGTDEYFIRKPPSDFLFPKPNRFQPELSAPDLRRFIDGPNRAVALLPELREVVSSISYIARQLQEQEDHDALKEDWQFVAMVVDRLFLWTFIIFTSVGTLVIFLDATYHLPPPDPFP
# Sequence of Acetylcholine receptor; alpha1/beta1/delta/gamma (Q07001 whole entry): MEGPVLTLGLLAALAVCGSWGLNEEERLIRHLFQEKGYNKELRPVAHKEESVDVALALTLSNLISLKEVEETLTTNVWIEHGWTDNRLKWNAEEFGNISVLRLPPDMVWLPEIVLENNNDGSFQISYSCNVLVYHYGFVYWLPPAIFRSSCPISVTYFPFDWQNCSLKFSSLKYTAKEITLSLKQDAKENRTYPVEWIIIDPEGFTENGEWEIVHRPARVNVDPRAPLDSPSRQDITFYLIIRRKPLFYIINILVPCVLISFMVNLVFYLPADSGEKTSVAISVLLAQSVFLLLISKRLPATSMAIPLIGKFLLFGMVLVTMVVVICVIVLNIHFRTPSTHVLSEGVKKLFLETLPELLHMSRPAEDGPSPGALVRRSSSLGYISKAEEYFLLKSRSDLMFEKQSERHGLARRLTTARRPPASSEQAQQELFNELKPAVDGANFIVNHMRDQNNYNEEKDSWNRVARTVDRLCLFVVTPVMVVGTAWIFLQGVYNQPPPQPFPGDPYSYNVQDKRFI
row,Compound,IC50 [nM]
1,O=C(N[C@H]1CN2CCC1CC2)c1ccc2ccsc2c1,> 100000
2,O=C(N[C@H]1CN2CCC1CC2)c1ccc2ccoc2c1,> 100000
3,O=C(N[C@H]1CN2CCC1CC2)c1ccc2occc2c1,> 100000
4,O=C(N[C@H]1CN2CCC1CC2)c1ccc(Cl)cc1 [PNU-282987],> 60000

# Biological target: T1, hERG
# Assay: Inhibition of hERG expressed in HEK293 cells at 2 uM by patch clamp assay
# Type: toxicity, cell-based
# Details: HEK293 cells that express hERG
# Outline: as §1
row,Compound,inhibition at 2 µM [%]
1,O=C(N[C@H]1CN2CCC1CC2)c1ccc2ccsc2c1,13
2,O=C(N[C@H]1CN2CCC1CC2)c1ccc2ccoc2c1,2
3,O=C(N[C@H]1CN2CCC1CC2)c1ccc2occc2c1,2
4,O=C(N[C@H]1CN2CCC1CC2)c1ccc(Cl)cc1 [PNU-282987],11

# Biological target: Serotonin 3 (5-HT3) receptor
# Assay: Binding affinity to 5HT3 receptor
# Type: protein-complex assay, Homo sapiens
# Details: not given
row,Compound,Ki [nM]
1,O=C(N[C@H]1CN2CCC1CC2)c1ccc2ccsc2c1,174
2,O=C(N[C@H]1CN2CCC1CC2)c1ccc2ccoc2c1,310
3,O=C(N[C@H]1CN2CCC1CC2)c1ccc2occc2c1,663
4,O=C(N[C@H]1CN2CCC1CC2)c1ccc(Cl)cc1 [PNU-282987],1660

# Biological target: Neuronal acetylcholine receptor; alpha3/beta4 (Homo sapiens, UniProt P30926+P32297)
# Assay: Inhibition of alpha-3-beta-4 nAChR expressed in SHSY5Y cells by FLIPR assay
# Type: functional, cell-based, SH-SY5Y
# Details: not given
# Outline: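 FLIPR cell-based functional assay in SH-SY5Y cells, which carry α3β4-containing ganglion-type nAChRs; tested for agonist and antagonist activity; IC50 in µM.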
# Sequence of Neuronal acetylcholine receptor; alpha3/beta4 (P30926 whole entry): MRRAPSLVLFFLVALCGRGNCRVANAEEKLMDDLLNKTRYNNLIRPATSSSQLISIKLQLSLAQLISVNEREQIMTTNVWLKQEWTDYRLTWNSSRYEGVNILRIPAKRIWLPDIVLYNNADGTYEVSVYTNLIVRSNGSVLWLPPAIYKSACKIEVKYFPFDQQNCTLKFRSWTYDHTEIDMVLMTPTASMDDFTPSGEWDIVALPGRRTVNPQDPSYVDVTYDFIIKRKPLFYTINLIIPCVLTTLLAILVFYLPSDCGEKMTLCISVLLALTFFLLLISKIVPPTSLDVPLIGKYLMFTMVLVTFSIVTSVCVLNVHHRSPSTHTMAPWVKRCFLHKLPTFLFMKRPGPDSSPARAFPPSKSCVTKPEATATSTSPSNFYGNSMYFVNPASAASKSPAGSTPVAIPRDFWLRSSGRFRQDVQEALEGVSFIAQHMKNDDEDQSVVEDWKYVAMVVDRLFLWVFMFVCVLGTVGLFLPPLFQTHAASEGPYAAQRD
# Sequence of Neuronal acetylcholine receptor; alpha3/beta4 (P32297 whole entry): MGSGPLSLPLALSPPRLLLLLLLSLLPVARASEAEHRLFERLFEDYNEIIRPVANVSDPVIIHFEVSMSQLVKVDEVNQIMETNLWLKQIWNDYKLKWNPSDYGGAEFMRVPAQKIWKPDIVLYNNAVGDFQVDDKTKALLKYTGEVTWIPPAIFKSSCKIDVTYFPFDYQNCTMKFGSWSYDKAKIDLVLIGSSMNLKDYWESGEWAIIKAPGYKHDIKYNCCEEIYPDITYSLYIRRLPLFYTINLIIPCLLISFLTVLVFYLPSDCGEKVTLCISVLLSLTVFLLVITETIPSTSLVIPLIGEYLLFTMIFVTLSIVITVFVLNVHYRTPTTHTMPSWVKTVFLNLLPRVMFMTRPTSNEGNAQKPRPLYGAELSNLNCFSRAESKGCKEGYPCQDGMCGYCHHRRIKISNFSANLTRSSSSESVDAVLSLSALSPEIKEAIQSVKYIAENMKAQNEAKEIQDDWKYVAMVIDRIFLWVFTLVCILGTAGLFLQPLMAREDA
row,Compound,IC50 [nM]
1,O=C(N[C@H]1CN2CCC1CC2)c1ccc2ccsc2c1,38000
2,O=C(N[C@H]1CN2CCC1CC2)c1ccc2ccoc2c1,81000
3,O=C(N[C@H]1CN2CCC1CC2)c1ccc2occc2c1,> 100000
4,O=C(N[C@H]1CN2CCC1CC2)c1ccc(Cl)cc1 [PNU-282987],> 60000

# Biological target: Cytochrome P450 2D6 (Homo sapiens, UniProt P10635)
# Assay: Inhibition of CYP2D6
# Type: ADME
# Details: not given
# Sequence of Cytochrome P450 2D6 (P10635 whole entry): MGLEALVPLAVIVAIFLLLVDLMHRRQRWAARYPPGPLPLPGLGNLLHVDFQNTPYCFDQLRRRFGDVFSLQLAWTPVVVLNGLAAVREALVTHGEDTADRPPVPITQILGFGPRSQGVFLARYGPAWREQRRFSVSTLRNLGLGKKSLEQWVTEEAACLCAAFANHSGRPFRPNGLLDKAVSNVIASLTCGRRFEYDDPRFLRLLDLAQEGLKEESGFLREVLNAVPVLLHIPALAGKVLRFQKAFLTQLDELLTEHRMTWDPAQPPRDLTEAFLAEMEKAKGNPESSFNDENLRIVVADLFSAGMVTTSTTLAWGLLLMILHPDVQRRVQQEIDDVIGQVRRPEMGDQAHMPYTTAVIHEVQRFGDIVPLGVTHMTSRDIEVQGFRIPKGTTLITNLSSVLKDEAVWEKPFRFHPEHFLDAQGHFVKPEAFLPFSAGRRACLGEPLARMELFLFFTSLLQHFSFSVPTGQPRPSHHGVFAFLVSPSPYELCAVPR
row,Compound,IC50 [nM]
1,O=C(N[C@H]1CN2CCC1CC2)c1ccc2ccoc2c1,> 10000
2,O=C(N[C@H]1CN2CCC1CC2)c1ccc2occc2c1,3600
3,O=C(N[C@H]1CN2CCC1CC2)c1ccc(Cl)cc1 [PNU-282987],> 3000

# System: not listed separately
# Assay: Metabolic stability in Sprague-Dawley rat liver microsomes after 1 hr
# Type: ADME, Microsome
# Details: read-out: Stability
# Outline: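 Rat liver microsomes incubated with compound, in vitro metabolism; read-out is percent of parent remaining at 1 h.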
row,Compound,remaining at 1 h [%]
1,O=C(N[C@H]1CN2CCC1CC2)c1cc2occc2cn1,40
2,O=C(N[C@H]1CN2CCC1CC2)c1ccc2cc[nH]c2c1,14
3,O=C(N[C@H]1CN2CCC1CC2)c1cc2cc[nH]c2cn1,29
4,O=C(N[C@H]1CN2CCC1CC2)c1ccc2ccsc2c1,29
5,O=C(N[C@H]1CN2CCC1CC2)c1ccc2ccoc2c1,69
6,O=C(N[C@H]1CN2CCC1CC2)c1ccc2sccc2c1,6
7,O=C(N[C@H]1CN2CCC1CC2)c1ccc2occc2c1,77
8,O=C(N[C@H]1CN2CCC1CC2)c1ccc(Cl)cc1 [PNU-282987],96
9,O=C(N[C@H]1CN2CCC1CC2)c1cc2ccsc2cn1,7
10,O=C(N[C@H]1CN2CCC1CC2)c1cc2sccc2cn1,7

# System: not listed separately
# Assay: Activity at alpha7-5HT3 chimera expressed in SHEP1 cells by FLIPR assay
# Type: functional, cell-based
# Details: Homo sapiens, SH-EP1
# Outline: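 Cell-based FLIPR functional assay in SH-EP1 cells expressing the α7-5HT3 chimera. Values are the average of at least five experiments for most compounds.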
row,Compound,EC50 [nM]
1,O=C(N[C@H]1CN2CCC1CC2)c1ccc2[nH]ccc2c1,550
2,O=C(N[C@H]1CN2CCC1CC2)c1ccc2ccoc2n1,> 10000
3,O=C(N[C@H]1CN2CCC1CC2)c1cc2occc2cn1,374
4,O=C(N[C@H]1CN2CCC1CC2)c1ccc2cc[nH]c2c1,100
5,O=C(N[C@H]1CN2CCC1CC2)c1cc2cc[nH]c2cn1,1170
6,O=C(N[C@H]1CN2CCC1CC2)c1cnc2occc2c1,> 10000
7,O=C(N[C@H]1CN2CCC1CC2)c1ccc2c(c1)CCN2,600
8,O=C(N[C@H]1CN2CCC1CC2)c1ccc2ccsc2c1,48
9,O=C(N[C@H]1CN2CCC1CC2)c1ccc2ccoc2c1,86
10,O=C(N[C@H]1CN2CCC1CC2)c1ccc2c(c1)CCO2,77
11,O=C(N[C@H]1CN2CCC1CC2)c1ccc2sccc2c1,55
12,O=C(N[C@H]1CN2CCC1CC2)c1ccc2occc2c1,47
13,O=C(N[C@H]1CN2CCC1CC2)c1ccc(Cl)cc1 [PNU-282987],128
14,O=C(N[C@H]1CN2CCC1CC2)c1cc2ccsc2cn1,100
15,O=C(N[C@H]1CN2CCC1CC2)c1cc2sccc2cn1,81

# Biological target: Serotonin 3 (5-HT3) receptor
# Assay: Activity at 5HT3 receptor expressed in SHEP1 cells by FLIPR assay
# Type: functional, cell-based, Homo sapiens
# Details: not given
# Outline: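 Cell-based FLIPR functional assay in SH-EP1 cells expressing 5-HT3.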
row,Compound,Ki [nM]
1,O=C(N[C@H]1CN2CCC1CC2)c1ccc2ccsc2c1,188
2,O=C(N[C@H]1CN2CCC1CC2)c1ccc2ccoc2c1,962
3,O=C(N[C@H]1CN2CCC1CC2)c1ccc2occc2c1,580
4,O=C(N[C@H]1CN2CCC1CC2)c1ccc(Cl)cc1 [PNU-282987],4540

# System: not listed separately
# Assay: Half life in human liver microsome
# Type: ADME
# Details: liver microsomes
row,Compound,half-life [h]
1,O=C(N[C@H]1CN2CCC1CC2)c1ccc2ccoc2c1,> 2
2,O=C(N[C@H]1CN2CCC1CC2)c1ccc2occc2c1,> 2
3,O=C(N[C@H]1CN2CCC1CC2)c1ccc(Cl)cc1 [PNU-282987],> 2

# System: not listed separately
# Assay: Half life in Sprague-Dawley rat liver microsome
# Type: ADME
# Details: liver microsomes
row,Compound,half-life [h]
1,O=C(N[C@H]1CN2CCC1CC2)c1ccc2occc2c1,> 2
2,O=C(N[C@H]1CN2CCC1CC2)c1ccc(Cl)cc1 [PNU-282987],> 2

# Biological target: Neuronal acetylcholine receptor; alpha4/beta2 (Rattus norvegicus) (UniProt P09483+P12390)
# Assay: Inhibition of [3H]cytisine binding to alpha4beta2 nAChR in rat brain homogenate at 1 uM
# Type: tissue-based
# Details: not given
# Outline: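 Radioligand displacement in rat brain homogenate with [³H]cytisine as the α4β2 ligand; test compound at 1 µM; value reported as % block of binding.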
row,Compound,inhibition [%]
1,O=C(N[C@H]1CN2CCC1CC2)c1ccc2occc2c1,5
2,O=C(N[C@H]1CN2CCC1CC2)c1ccc(Cl)cc1 [PNU-282987],14

# Biological target: Neuronal acetylcholine receptor subunit alpha-7 (Rattus norvegicus, UniProt Q05941)
# Assay: Displacement of [3H]MLA from alpha-7 nAChR in Sprague-Dawley rat brain homogenates
# Type: tissue-based
# Details: not given
# Outline: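 Rat brain homogenate binding assay with [3H]MLA as radioligand. Values are the average of two or more experiments.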
row,Compound,Ki [nM]
1,O=C(N[C@H]1CN2CCC1CC2)c1cc2occc2cn1,50
2,O=C(N[C@H]1CN2CCC1CC2)c1ccc2c(c1)CCN2,83
3,O=C(N[C@H]1CN2CCC1CC2)c1ccc2ccsc2c1,2.1
4,O=C(N[C@H]1CN2CCC1CC2)c1ccc2ccoc2c1,12.5
5,O=C(N[C@H]1CN2CCC1CC2)c1ccc2c(c1)CCO2,15
6,O=C(N[C@H]1CN2CCC1CC2)c1ccc2sccc2c1,6.9
7,O=C(N[C@H]1CN2CCC1CC2)c1ccc2occc2c1,1.6
8,O=C(N[C@H]1CN2CCC1CC2)c1ccc(Cl)cc1 [PNU-282987],24
9,O=C(N[C@H]1CN2CCC1CC2)c1cc2ccsc2cn1,6.3
